# From ChEMBL document CHEMBL3856229, “Hybrid Antibiotic Overcomes Resistance in P. aeruginosa by Enhancing Outer Membrane Penetration and Reducing Efflux” (J Med Chem, 2016)
# What was measured:
# [1] = tested on: Staphylococcus aureus; assay: Antibacterial activity against Staphylococcus aureus ATCC 29213 after 24 hrs by microtitre broth dilution method; type: functional; settings: ATCC 29213, 24 h
# [2] = tested on: Staphylococcus epidermidis; assay: Antibacterial activity against methicillin-resistant Staphylococcus epidermidis isolate CAN-ICU 61589 after 24 hrs by microtitre broth dilution method; type: functional; settings: isolate CAN-ICU 61589, 24 h
# [3] = tested on: Pseudomonas aeruginosa; assay: Antibacterial activity against multidrug/extremely drug-resistant/colistin-susceptible Pseudomonas aeruginosa isolate 101885; type: functional
# [4] = tested on: Pseudomonas aeruginosa; assay: Antibacterial activity against multidrug-resistant/tobramycin-susceptible Pseudomonas aeruginosa isolate 79199; type: functional
# [5] = tested on: Pseudomonas aeruginosa; assay: Antibacterial activity against multidrug-resistant/tobramycin-susceptible Pseudomonas aeruginosa isolate 85322; type: functional
# [6] = tested on: Pseudomonas aeruginosa; assay: Antibacterial activity against multidrug-resistant/tobramycin-susceptible Pseudomonas aeruginosa isolate 108590; type: functional
# [7] = tested on: Pseudomonas aeruginosa; assay: Antibacterial activity against gentamicin/tobramycin-resistant Pseudomonas aeruginosa isolate CANWARD-2011 96846 after 24 hrs by microtitre broth dilution method; type: functional; settings: isolate CANWARD-2011 96846, 24 h
# [8] = tested on: Pseudomonas aeruginosa; assay: Antibacterial activity against multidrug/extremely drug-resistant/colistin-susceptible Pseudomonas aeruginosa isolate 264-104354; type: functional
# [9] = tested on: Staphylococcus epidermidis; assay: Antibacterial activity against methicillin-susceptible Staphylococcus epidermidis isolate CANWARD-2008 81388 after 24 hrs by microtitre broth dilution method; type: functional; settings: isolate CANWARD-2008 81388, 24 h
# [10] = tested on: Enterococcus faecalis; assay: Antibacterial activity against Enterococcus faecalis ATCC 29212 after 24 hrs by microtitre broth dilution method; type: functional; settings: ATCC 29212, 24 h
# [11] = tested on: Acinetobacter baumannii; assay: Antibacterial activity against Acinetobacter baumannii isolate CAN-ICU 63169 after 24 hrs by microtitre broth dilution method; type: functional; settings: isolate CAN-ICU 63169, 24 h
# [12] = tested on: Pseudomonas aeruginosa; assay: Antibacterial activity against multidrug/extremely drug-resistant/colistin-susceptible Pseudomonas aeruginosa isolate 260-97103; type: functional
# [13] = tested on: Escherichia coli; assay: Antibacterial activity against amikacin-resistant Escherichia coli isolate CAN-ICU 63074 after 24 hrs by microtitre broth dilution method; type: functional; settings: isolate CAN-ICU 63074, 24 h
# [14] = tested on: Streptococcus pneumoniae; assay: Antibacterial activity against Streptococcus pneumoniae ATCC 49619 after 24 hrs by microtitre broth dilution method; type: functional; settings: ATCC 49619, 24 h
# [15] = tested on: Escherichia coli; assay: Antibacterial activity against gentamicin-resistant Escherichia coli isolate CAN-ICU 61714 after 24 hrs by microtitre broth dilution method; type: functional; settings: isolate CAN-ICU 61714, 24 h
# [16] = tested on: Pseudomonas aeruginosa; assay: Antibacterial activity against multidrug-resistant/tobramycin-susceptible Pseudomonas aeruginosa isolate 84745; type: functional
# [17] = tested on: Stenotrophomonas maltophilia; assay: Antibacterial activity against Stenotrophomonas maltophilia isolate CAN-ICU 62584 after 24 hrs by microtitre broth dilution method; type: functional; settings: isolate CAN-ICU 62584, 24 h
# [18] = tested on: Pseudomonas aeruginosa; assay: Antibacterial activity against extremely drug-resistant Pseudomonas aeruginosa isolate 104354 infected in Galleria mellonella assessed as larvae survival at 75 mg/kg administered as single dose measured after 96 hrs; type: functional; settings: isolate 104354, 96 h
# Summary of the method: (§1)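 Galleria mellonella larvae were infected with 10^6 CFU of XDR P. aeruginosa #104354, resistant to all antipseudomonal classes except colistin. A single injected drug dose was given 2 h post-infection: 50 mg/kg with survival read at 24 h, or 75 mg/kg with survival read at 96 h. Controls were infected untreated larvae and PBS-injected larvae. Two independent experiments of 15 larvae each (n = 30).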
# [19] = tested on: Escherichia coli; assay: Antibacterial activity against Escherichia coli ATCC 25922 after 24 hrs by microtitre broth dilution method; type: functional; settings: ATCC 25922, 24 h
# [20] = tested on: Pseudomonas aeruginosa; assay: Antibacterial activity against multidrug/extremely drug-resistant/colistin-susceptible Pseudomonas aeruginosa isolate 262-101856; type: functional
# [21] = tested on: Pseudomonas aeruginosa; assay: Antibacterial activity against multidrug-resistant/tobramycin-susceptible Pseudomonas aeruginosa isolate 92014; type: functional
# [22] = tested on: Pseudomonas aeruginosa; assay: Antibacterial activity against multidrug-resistant/tobramycin-susceptible Pseudomonas aeruginosa isolate 86141; type: functional
# [23] = tested on: Pseudomonas aeruginosa; assay: Antibacterial activity against Pseudomonas aeruginosa ATCC 27853 after 24 hrs by microtitre broth dilution method; type: functional; settings: ATCC 27853, 24 h
# [24] = tested on: Pseudomonas aeruginosa; assay: Antibacterial activity against gentamicin-resistant Pseudomonas aeruginosa isolate CAN-ICU 62308 after 24 hrs by microtitre broth dilution method; type: functional; settings: isolate CAN-ICU 62308, 24 h
# [25] = tested on: Escherichia coli; assay: Antibacterial activity against gentamicin/tobramycin/ciprofloxacin-resistant Escherichia coli isolate CANWARD-2011 97615 harboring AAC3-2A after 24 hrs by microtitre broth dilution method; type: functional; settings: isolate CANWARD-2011 97615, 24 h
# [26] = tested on: Pseudomonas aeruginosa; assay: Antibacterial activity against multidrug-resistant/tobramycin-susceptible Pseudomonas aeruginosa isolate 83182; type: functional
# [27] = tested on: Pseudomonas aeruginosa; assay: Ratio of MIC for Pseudomonas aeruginosa PAO1 after 25 serial passages to MIC for Pseudomonas aeruginosa PAO1 prior to 25 serial passages; type: functional
# Summary of the method: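 P. aeruginosa PAO1 exposed to sub-inhibitory (0.5 x MIC) drug over successive subcultures as a resistance-selection procedure. MIC compared after versus before passaging.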
# [28] = tested on: Pseudomonas aeruginosa; assay: Antibacterial activity against extremely drug-resistant Pseudomonas aeruginosa isolate 104354 infected in Galleria mellonella assessed as larvae survival at 50 mg/kg administered as single dose measured after 24 hrs (reference value: 27 %); type: functional; settings: isolate 104354, 24 h; summary of the method: as §1
# [29] = tested on: Pseudomonas aeruginosa; assay: Antibacterial activity against multidrug/extremely drug-resistant/colistin-susceptible Pseudomonas aeruginosa isolate 259-96918; type: functional
# [30] = tested on: Pseudomonas aeruginosa; assay: Antibacterial activity against Pseudomonas aeruginosa PAO1; type: functional
# [31] = tested on: Staphylococcus aureus; assay: Antibacterial activity against methicillin-resistant Staphylococcus aureus ATCC 33592 after 24 hrs by microtitre broth dilution method; type: functional; settings: ATCC 33592, 24 h
# [32] = tested on: Pseudomonas aeruginosa; assay: Antibacterial activity against multidrug/extremely drug-resistant/colistin-susceptible Pseudomonas aeruginosa isolate 100036; type: functional
# [33] = Inhibition of circular DNA translation in Escherichia coli S30 extract after 60 mins by luciferase reporter gene assay
# Summary of the method: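 Translation was run in an E. coli S30 extract with a luciferase read-out. Luminescence is expressed as a percentage of the no-antibiotic control, taken as 100%.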
# [34] = tested on: Pseudomonas aeruginosa; assay: Antibacterial activity against multidrug-resistant/tobramycin-susceptible Pseudomonas aeruginosa isolate 86079; type: functional
# [35] = tested on: Pseudomonas aeruginosa; assay: Antibacterial activity against pandrug-resistant Pseudomonas aeruginosa isolate 91433; type: functional
# [36] = tested on: Klebsiella pneumoniae; assay: Antibacterial activity against Klebsiella pneumoniae ATCC 13883 after 24 hrs by microtitre broth dilution method; type: functional; settings: ATCC 13883, 24 h
# [37] = tested on: Pseudomonas aeruginosa; assay: Antibacterial activity against multidrug-resistant/tobramycin-susceptible Pseudomonas aeruginosa isolate 86053; type: functional
# [38] = tested on: Pseudomonas aeruginosa; assay: Antibacterial activity against multidrug-resistant/tobramycin-susceptible Pseudomonas aeruginosa isolate 86052; type: functional
# [39] = tested on: Pseudomonas aeruginosa; assay: Antibacterial activity against multidrug-resistant/tobramycin-susceptible Pseudomonas aeruginosa isolate 80621; type: functional
# [40] = tested on: Pseudomonas aeruginosa; assay: Induction of cytoplasmic membrane depolarization in Pseudomonas aeruginosa PAO1 by DiSC3(5) dye based fluorescence assay; type: functional
# [41] = tested on: Pseudomonas aeruginosa; assay: Antibacterial activity against pandrug-resistant Pseudomonas aeruginosa isolate 101243; type: functional
# [42] = tested on: Enterococcus faecium; assay: Antibacterial activity against Enterococcus faecium ATCC 27270 after 24 hrs by microtitre broth dilution method; type: functional; settings: ATCC 27270, 24 h
# [43] = tested on: Pseudomonas aeruginosa; assay: Antibacterial activity against multidrug-resistant/tobramycin-susceptible Pseudomonas aeruginosa isolate 86067; type: functional
# [44] = Inhibition of Pseudomonas aeruginosa DNA gyrase A assessed as inhibition of DNA supercoiling using PBR322 DNA as substrate after 30 mins by SYBR Gold staining based agarose gel electrophoresis
smiles,measurement,setting,value
NC[C@H]1O[C@H](O[C@H]2[C@H](O)[C@@H](O[C@H]3O[C@H](CO)[C@@H](O)[C@H](N)[C@H]3O)[C@H](N)C[C@@H]2N)[C@H](N)C[C@@H]1O [TOBRAMYCIN],MIC,[1],≤ 0.25 µg/mL
same,MIC,[2],1 µg/mL
same,MIC,[3],< 0.5 µg/mL
same,MIC,[4],2 µg/mL
same,MIC,[5],1 µg/mL
same,MIC,[6],4 µg/mL
same,MIC,[7],256 µg/mL
same,MIC,[8],> 64 µg/mL
same,MIC,[9],≤ 0.25 µg/mL
same,MIC,[10],8 µg/mL
same,MIC,[11],32 µg/mL
same,MIC,[12],32 µg/mL
same,MIC,[13],8 µg/mL
same,MIC,[14],2 µg/mL
same,MIC,[15],8 µg/mL
same,MIC,[16],1 µg/mL
same,MIC,[17],> 512 µg/mL
same,survival at 75 mg/kg,[18],0%
same,MIC,[19],0.5 µg/mL
same,MIC,[20],> 64 µg/mL
same,MIC,[21],1 µg/mL
same,MIC,[22],1 µg/mL
same,MIC,[23],0.5 µg/mL
same,MIC,[24],16 µg/mL
same,MIC,[25],128 µg/mL
same,MIC,[26],1 µg/mL
same,Ratio,[27],512
same,survival at 50 mg/kg,[28],20%
same,MIC,[29],> 64 µg/mL
same,MIC,[30],0.5 µg/mL
same,MIC,[31],≤ 0.25 µg/mL
same,MIC,[32],64 µg/mL
same,IC50,[33],6.2 nM
same,MIC,[34],2 µg/mL
same,MIC,[35],8 µg/mL
same,MIC,[36],≤ 0.25 µg/mL
same,MIC,[37],1 µg/mL
same,MIC,[38],1 µg/mL
same,MIC,[39],2 µg/mL
same,Activity,[40],Dose-dependent effect
same,MIC,[41],> 64 µg/mL
same,MIC,[42],8 µg/mL
same,MIC,[43],> 64 µg/mL
COc1c(N2C[C@@H]3CCCN(CCCCCCCCCCCCO[C@H]4[C@@H](O[C@@H]5[C@@H](O)[C@H](O[C@H]6O[C@H](CN)[C@@H](O)C[C@H]6N)[C@@H](N)C[C@H]5N)O[C@H](CO)[C@@H](O)[C@@H]4N)[C@@H]3C2)c(F)cc2c(=O)c(C(=O)O)cn(C3CC3)c12.Cl.Cl.Cl.Cl.Cl,MIC,[1],4 µg/mL
same,MIC,[2],8 µg/mL
same,MIC,[7],> 128 µg/mL
same,MIC,[8],32 µg/mL
same,MIC,[9],2 µg/mL
same,MIC,[10],32 µg/mL
same,MIC,[11],128 µg/mL
same,MIC,[12],> 32 µg/mL
same,IC50,[44],2100 nM
same,MIC,[13],32 µg/mL
same,MIC,[14],32 µg/mL
same,MIC,[15],64 µg/mL
same,MIC,[17],> 128 µg/mL
same,MIC,[19],4 µg/mL
same,MIC,[20],32 µg/mL
same,MIC,[23],16 µg/mL
same,MIC,[24],128 µg/mL
same,MIC,[25],128 µg/mL
same,MIC,[29],> 32 µg/mL
same,MIC,[30],> 32 µg/mL
same,MIC,[31],8 µg/mL
same,IC50,[33],130 nM
same,MIC,[36],4 µg/mL
same,MIC,[42],16 µg/mL
